{"data": "Assay results pooled from the literature", "read-out": "microbial growth"}
{"Compound": "COc1ccc(-c2nc3ccc(C)cc3[nH]2)cc1OC", "organism": "Staphylococcus aureus", "method": "broth dilution", "strain": "ATCC43300 MRSA", "setting": "drug-resistant strain", "MIC": "256 µg/mL"}
{"Compound": "CC(C)[C@H](N)C(=O)OCCCCCn1cnc2nc(NCc3ccc(Cl)c(Cl)c3)[nH]c(=O)c21", "organism": "Lactobacillus acidophilus", "method": "agar dilution", "time": "48 h", "MIC": "8 µg/mL"}
{"Compound": "COC(=O)c1cc(-c2cccc(NC(=S)NC3CCCCC3)c2)on1", "organism": "Escherichia coli", "method": "broth dilution", "strain": "ATCC25922", "MIC": "> 64 µg/mL"}
{"Compound": "Clc1ccc(-c2nc3ccccc3[nH]2)cc1Cl", "organism": "Staphylococcus aureus", "method": "broth dilution", "strain": "ATCC43300 MRSA", "setting": "drug-resistant strain", "MIC": "64 µg/mL"}
{"Compound": "CC1(C)CC[C@]2(C(=O)O)CC[C@]3(C)C(=CC[C@@H]4[C@@]5(C)CC[C@H](O)C(C)(C)[C@@H]5CC[C@]43C)[C@@H]2C1", "organism": "Staphylococcus aureus", "strain": "ATCC29213", "MIC": "128 µg/mL"}
{"Compound": "COC(=O)c1cc(-c2cccc(NC(=O)Nc3cccc(Br)c3)c2)on1", "organism": "Escherichia coli", "method": "broth dilution", "strain": "ATCC25922", "MIC": "> 64 µg/mL"}
{"Compound": "Cc1ccc2[nH]c3c(c2c1)CCCC3NCCc1ccc(O)cc1 (centres unmarked)", "organism": "Micrococcus luteus", "method": "broth dilution", "strain": "DSM1790", "MIC": "8 µg/mL"}
{"Compound": "Cc1ccc2nc(-c3ccc4c(c3)OCO4)[nH]c2c1", "organism": "Staphylococcus aureus", "method": "broth dilution", "strain": "ATCC43300 MRSA", "setting": "drug-resistant strain", "MIC": "512 µg/mL"}
{"Compound": "COC(=O)c1cc(-c2cccc(NC(=O)Nc3cccc(Cl)c3Cl)c2)on1", "organism": "Escherichia coli", "method": "broth dilution", "strain": "ATCC25922", "MIC": "> 64 µg/mL"}
{"Compound": "CN[C@H](CC(C)C)C(=O)N[C@H]1C(=O)N[C@@H](CC(N)=O)C(=O)N[C@H]2C(=O)N[C@H]3C(=O)N[C@H](C(=O)N[C@H](C(=O)O)c4cc(O)cc(O)c4-c4cc3ccc4O)[C@H](O)c3ccc(c(Cl)c3)Oc3cc2cc(c3O[C@@H]2O[C@H](CO)[C@@H](O)[C@H](O)[C@H]2O[C@H]2C[C@](C)(N)[C@H](O)[C@H](C)O2)Oc2ccc(cc2Cl)[C@H]1O", "organism": "Lactobacillus acidophilus", "method": "agar dilution", "time": "48 h", "MIC": "2 µg/mL"}
{"Compound": "c1ccc(CCOC2CCCc3c2[nH]c2ccccc32)cc1 (centres unmarked)", "organism": "Micrococcus luteus", "method": "broth dilution", "strain": "DSM1790", "MIC": "128 µg/mL"}
